Bioassay records deposited in PubChem BioAssay by several laboratories.
Rpn11 inh: blocks the human proteasome subunit Rpn11. AID 588493. human 26S proteasome, Ub4-pepOG fluorescence polarization; 20S core pre-blocked with epoxomicin. inhibition, % at 20 µM. O00487. hit rate 0.59% among 360,000;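 active = inhibition at 20 µM, scaled to each plate's controls, above about 33%, limit read from the data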
SENP1 inh: inhibitors of human SENP1 SUMO protease catalytic domain. recombinant SENP1 catalytic domain, CyPet-SUMO1-YPet FRET cleavage. inhibition, % at 10 µM. hit rate 0.21% among 360,000;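 active = inhibition at least 30% at 10 µM, raw YFP signal under a set limit, fluorescence ratio 0.5 to 1.5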;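 also: 0% = enzyme with DMSO and 100% = no enzyme wells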
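Test system: recombinant human SENP1 catalytic domain, His6-tagged / Medium: pH 8 Tris buffer with EDTA, NaCl, BME, BSA, NP40, catalase / Also added: SUMO1 FRET substrate flanked by Cypet and Ypet, 25 nM / Times: 50 min reaction at room temperature / Signal: FRET, CFP and YFP emission / Control set: no-enzyme low control and enzyme-plus-DMSO high control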
TPT1 inhibitor: blocks Candida albicans tRNA 2'-phosphotransferase | recombinant caTPT1, FP RNA substrate dephosphorylation | inhibition, % at 5 µM | hit rate 0.81% among 300,000 | AID 1962;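 active = inhibition above the mean of all tested compounds plus 3 SD, set per screening campaign, cut at about 24% in these data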;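 also: plate controls were DMSO alone for no effect and ferristatin control at 100 nM for full effect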
ATG4B inh: blocks human ATG4B protease cleavage of LC3 substrate | ATG4B cleavage of LC3-PLA2, NBD-HPC fluorescence, 1 h | inhibition, % at 8.33 µM | hit rate 0.51% among 340,000 | AID 504462; in the data active = inhibition above about 40%
HNF4A DNA FP: change in binding of human HNF4 alpha to DNA | P41235 | HNF4a-FITC DNA binding, fluorescence polarization, 1 h | activity change, % at 10 µM | hit rate 0.3% among 360,000 | AID 1224865; in the data active = activity change above about 30%, passing the limit was not always enough
Target sequence (P41235 whole entry, looked up): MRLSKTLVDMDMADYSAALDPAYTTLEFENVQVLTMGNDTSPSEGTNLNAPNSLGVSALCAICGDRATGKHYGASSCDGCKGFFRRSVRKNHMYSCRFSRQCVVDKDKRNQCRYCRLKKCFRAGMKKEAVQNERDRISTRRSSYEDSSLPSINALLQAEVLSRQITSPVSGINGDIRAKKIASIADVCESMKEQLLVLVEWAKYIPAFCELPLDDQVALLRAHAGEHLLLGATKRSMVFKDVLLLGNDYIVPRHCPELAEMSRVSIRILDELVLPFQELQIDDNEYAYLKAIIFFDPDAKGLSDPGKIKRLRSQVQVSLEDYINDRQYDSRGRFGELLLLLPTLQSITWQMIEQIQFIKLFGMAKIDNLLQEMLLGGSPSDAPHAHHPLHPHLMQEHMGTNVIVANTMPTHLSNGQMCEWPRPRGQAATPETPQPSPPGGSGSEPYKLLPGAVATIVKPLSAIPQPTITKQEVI
CSN inh: blocks human CSN-mediated cullin deneddylation; Purified CSN, SCF-Nedd8-OG deneddylation, fluorescence polarization; inhibition, % at 12.5 µM; hit rate 0.38% among 360,000; AID 651999;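 active = pattern-corrected inhibition above about 35%, with an unprinted fluorescence ratio check between 0.5 and 1.5, limit read from the data, passing the limit was not always enough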;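 also: 0% = enzyme with substrate and 100% = substrate without enzyme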
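Test system: Human Csn5 produced in HEK293T cells | Compound: 12.5 µM single point | Times: 90 min, room temperature | Signal: Fluorescence polarization readout | Read-out basis: % inhibition of substrate cleavage by Csn5 | Controls: no-enzyme wells high, enzyme-with-substrate wells low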
caTPT1 confirm: confirmation of Candida albicans TPT1 inhibitors. shares compounds with TPT1 inhibitor. recombinant caTPT1, fluorescence polarization, RNase T1 coupled. inhibition, % at 5 µM. hit rate 74% among 2,400. AID 2149;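 active = inhibition above the primary screen limit, the mean inhibition of all tested compounds plus 3 SD, cut at about 25% in these data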
RNase T1 counter: blocks Aspergillus oryzae RNase T1, a TPT1 counter-screen. AID 2153. hit rate 83% among 2,400. inhibition, % at 5 µM. shares compounds with TPT1 inhibitor. RNase T1 cleavage, fluorescence polarization, 1536-well;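 active = inhibition above the solvent-only control well mean plus 3 SD, limit set per screening run, cut at about 23% in these data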;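 also: plate controls were DMSO wells with enzyme for no effect and wells without RNase T1 for full effect; inhibitors block cleavage so intact labeled substrate keeps polarization high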
Target sequence (P00651 whole entry, looked up): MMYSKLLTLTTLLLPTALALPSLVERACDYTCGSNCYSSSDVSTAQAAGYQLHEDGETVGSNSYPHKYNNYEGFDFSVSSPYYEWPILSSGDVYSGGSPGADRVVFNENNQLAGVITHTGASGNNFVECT
The depositor's hits bear a star; · = no result shown. Compounds with a hit are over-represented: about 2% of the library has one in this group of screens.

SMILES	Rpn11 inh	SENP1 inh	TPT1 inhibitor	ATG4B inh	HNF4A DNA FP	CSN inh	others
Cc1ccc(Cc2c(-c3ccc(C#N)cc3)nc3c(C)cc(Br)cn23)cc1	18	-5	·	·	4	4
O=c1c2ccccc2nc(SCc2cc(F)cc3c2OCOC3)n1Cc1ccco1	-1	-1	-4	0	1	5
CCC(NC(=O)CCc1c(C)c2cc3c(C)c(C)oc3cc2oc1=O)C(=O)N[C@@H](Cc1ccccc1)C(=O)O (stereo not given in full)	1	-32	-2	-8	0	2
CC(CC1C(C#N)=C(N)SC(N)=C1C#N)c1ccccc1 (stereo not given)	·	-45	60*	9	74	58*	caTPT1 confirm=29*;RNase T1 counter=38*
O=c1c(/C=C(\O)c2ccc(F)cc2)nc2ccccc2n1-c1ccccc1	·	-15	62*	-21	20	12	caTPT1 confirm=79*;RNase T1 counter=75*
CCN1C(=O)/C(=C\c2cn(-c3ccccc3)nc2-c2cccnc2)SC1=S	8	5	·	-3	3	-4
CCOC(=O)N1CCc2c(sc3ncn(Cc4ccc(F)cc4)c(=O)c23)C1	-14	-3	6	-14	0	2
COc1ccc(-c2ccc(C3C(C#N)=C(N)Oc4n[nH]c(C)c43)o2)cc1 (stereo not given)	73*	-27	111*	-21	61*	31	caTPT1 confirm=99*;RNase T1 counter=101*
CCOC(=O)c1c(NC(=S)Nc2ccc(OCC)cc2)sc2c1CCN(C)C2	30	-149	48*	-8	11	11	caTPT1 confirm=53*;RNase T1 counter=64*
Cc1cccc(-n2c(N)c(-c3nc4ccccc4n3C)c3nc4ccccc4nc32)c1	4	-28	26*	-11	2	-2	caTPT1 confirm=25*;RNase T1 counter=36*
COc1cc(F)ccc1-c1csc(C(O)c2ccccc2)n1 (stereo not given)	0	2	·	·	0	1
O=C1/C(=C\c2cccs2)Sc2ccc3ccccc3c21	-24	4	80*	-5	20	16	caTPT1 confirm=84*;RNase T1 counter=96*
CC(NC(=O)C12CC3CC(CC(C3)C1)C2)C(=O)N/N=C/C1=C(N2CCOCC2)C(=C\c2cccc([N+](=O)[O-])c2)/CC1 (stereo not given)	4	3	-4	-13	1	4
O=C1/C(=C/c2ccc(O)c([N+](=O)[O-])c2)SC(=S)N1Cc1ccccc1	23	38*	15	40	29	21
Cc1ccc2c(c1)/C(=C/c1ccc(F)cc1)C(=O)N2	-1	-22	1	-11	-3	4
Cc1ccc(CN=Cc2[nH]c3ccc(Br)c(Cl)c3c2O)cc1	9	-34	70*	22	46*	0	caTPT1 confirm=130*;RNase T1 counter=129*
Cc1ccc(N2C(=O)CS/C2=C(\C(Cl)=C(Cl)Cl)[N+](=O)[O-])cc1	37	4	93*	15	21	5	caTPT1 confirm=43*;RNase T1 counter=51*
O=C1c2ccccc2C(c2nnnn2Cc2ccccc2)N1CCc1ccc(O)cc1 (stereo not given)	·	-1	·	·	2	0
CN1CCc2c(sc3nc(SCC(=O)NCc4ccco4)n(-c4ccccc4)c(=O)c23)C1	·	-21	30*	-7	32	17	caTPT1 confirm=38*;RNase T1 counter=51*
O=C(O)/C=C/C(=O)NCCC(c1ccccc1)c1ccccc1	0	3	1	-2	3	-1
CCN(CC)c1ccc(/C=C/C(=O)C2C(=O)C=C(C)OC2=O)cc1 (stereo not given)	·	-30	48*	-1	76	-93	caTPT1 confirm=33*;RNase T1 counter=40*
Oc1ccccc1N=Cc1sc2ccccc2c1Cl	4	2	5	-14	-1	-17
c1ccc(CSc2nnc(-c3ccco3)n2Cc2ccco2)cc1	-2	-1	3	11	0	1
CCOC(=O)N1CCN(c2cc(NCCC(=O)O)c3c4c(onc24)-c2ccccc2C3=O)CC1	·	100	137*	8	97	5	caTPT1 confirm=185*;RNase T1 counter=152*
CCNc1ccc(Br)cc(C(=O)/C=C/c2c(Cl)cccc2Cl)c1=O	54*	-6	70*	34	3	37*	caTPT1 confirm=75*;RNase T1 counter=84*
SMILES	Rpn11 inh	SENP1 inh	TPT1 inhibitor	ATG4B inh	HNF4A DNA FP	CSN inh	others
CC(C)(C)C(=O)Nc1nnc(SCC(=O)NCc2cccs2)s1	-3	3	-5	-2	-2	-5
CC(=O)c1sc(N/N=C\c2ccc(Br)cc2)nc1C	·	-23	71*	-3	38*	17	caTPT1 confirm=82*;RNase T1 counter=88*
S=C(NCc1ccccc1Cl)Nc1ccccc1Cl	0	4	1	16	4	8
O=C1CCC/C(=N/NC(=O)c2sc3ccccc3c2Cl)C1	·	-40	98*	-16	149	-2	caTPT1 confirm=110*;RNase T1 counter=108*
C=CCN1C(=O)/C(=C/c2ccc(O)c(OC)c2)S/C1=N/c1nccs1	·	-30	68*	-1	95*	83*	caTPT1 confirm=74*;RNase T1 counter=77*
COc1ccc(/C=C/C=C2\N=C(SC)SC2=O)cc1	2	-14	43*	10	5	11	caTPT1 confirm=46*;RNase T1 counter=56*
N#Cc1c(N)n(-c2cccc(C(=O)O)c2)c2nc3ccccc3nc12	·	-39	36*	-5	21	33	caTPT1 confirm=40*;RNase T1 counter=49*
COc1cc(/C=N/NC(=O)c2ccccc2)ccc1O	3	2	3	-2	-3	6
CNc1ccc(Br)cc(C(=O)/C=C/c2ccc(OC)cc2OC)c1=O	-9	-3	54*	10	-7	29	caTPT1 confirm=76*;RNase T1 counter=84*
O=C(Nc1cccc(Cl)c1)Nc1nnc(-c2ccncc2)s1	11	-170	3	-8	-42	92
O=C(NCc1ccco1)c1ccccc1	-4	0	0	-3	0	-6
CCOC(=O)c1c(NC(=O)c2ccc(S(=O)(=O)N3CCOCC3)cc2)sc2c1CCN(C(C)C)C2	6	-49	6	-5	10	5
O=C1N/C(=C/c2ccc(N3CCOCC3)o2)C(=O)N1c1cccc(Cl)c1	65*	-19	82*	-20	127	7	caTPT1 confirm=168*;RNase T1 counter=166*
Cc1c(O)c2c3c(cccc3c1O)C(=O)N(c1ccccc1)C2=O	-9	-32	39*	-11	-3	10	caTPT1 confirm=27*;RNase T1 counter=40*
O=C(COc1ccc(/C=N/NC(=O)c2ccncc2)cc1)Nc1cccc([N+](=O)[O-])c1	-9	2	3	-8	4	1
CC1(c2ccccc2Br)NC(=O)N(CC(=O)N2CCc3ccccc3C2)C1=O (stereo not given)	5	3	·	4	-2	2
O=C(c1[nH]c(C(F)(F)F)nc1-c1ccccc1)N1CCN(C/C=C/c2ccccc2)CC1	1	-1	·	·	0	7
COc1cc(/C=C/C(=O)c2ccc3c(c2)OCO3)cc(Cl)c1O	·	-24	82*	6	12	18	caTPT1 confirm=94*;RNase T1 counter=96*
